Experimental findings from ChEMBL document CHEMBL1681770, “CD22-antagonists with nanomolar potency: the synergistic effect of hydrophobic groups at C-2 and C-9 of sialic acid scaffold” (Bioorg Med Chem, 2011) are described below.

Assay [1] deals with T1, B-cell receptor CD22 (Mus musculus, UniProt P35329).
T1 sequence (P35329 whole entry): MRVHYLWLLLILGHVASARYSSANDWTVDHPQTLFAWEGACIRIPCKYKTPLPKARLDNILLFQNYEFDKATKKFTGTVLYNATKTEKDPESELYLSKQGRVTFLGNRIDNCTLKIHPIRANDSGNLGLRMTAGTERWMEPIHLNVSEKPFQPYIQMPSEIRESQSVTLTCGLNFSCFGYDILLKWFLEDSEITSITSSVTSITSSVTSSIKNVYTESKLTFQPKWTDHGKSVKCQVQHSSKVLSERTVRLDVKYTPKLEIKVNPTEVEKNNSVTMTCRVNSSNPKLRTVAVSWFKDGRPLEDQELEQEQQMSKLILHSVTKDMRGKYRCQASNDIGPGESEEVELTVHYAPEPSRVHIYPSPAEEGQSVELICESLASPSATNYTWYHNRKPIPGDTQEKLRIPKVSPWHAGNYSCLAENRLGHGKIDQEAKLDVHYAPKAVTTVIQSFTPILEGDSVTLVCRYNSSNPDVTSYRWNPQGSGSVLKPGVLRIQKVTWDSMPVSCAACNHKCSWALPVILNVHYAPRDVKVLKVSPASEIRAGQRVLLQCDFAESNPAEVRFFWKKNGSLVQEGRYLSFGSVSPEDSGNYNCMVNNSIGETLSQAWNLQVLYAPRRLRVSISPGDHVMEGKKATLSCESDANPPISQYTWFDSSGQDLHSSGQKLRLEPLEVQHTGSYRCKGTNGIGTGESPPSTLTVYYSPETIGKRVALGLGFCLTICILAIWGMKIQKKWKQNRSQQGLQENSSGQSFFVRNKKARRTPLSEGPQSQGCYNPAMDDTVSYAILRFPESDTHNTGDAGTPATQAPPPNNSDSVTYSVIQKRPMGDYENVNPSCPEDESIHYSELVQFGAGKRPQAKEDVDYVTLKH
Put plainly: Antagonist activity at mouse CD22 after 1 hr by competitive ELISA. The format is functional. Put shortly: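 Competition ELISA. Wells coated overnight with streptavidin (40 μg/mL in 50 mM NaHCO3, pH 8.5), then loaded 1 h with biotinylated sialoside probe (4 μg/mL in PBS) and blocked 3 h with 0.5% BSA/PBS. Graded inhibitor concentrations were incubated 1 h with 0.5 μg CD22Fc. After PBS/0.05% Tween 20 washes, bound Fc was detected with alkaline phosphatase anti-human IgG Fc. Triplicates, mean ± SD.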

The target in assay [2] is T2, B-cell receptor CD22 (Homo sapiens, UniProt P20273).
T2 sequence (P20273 whole entry): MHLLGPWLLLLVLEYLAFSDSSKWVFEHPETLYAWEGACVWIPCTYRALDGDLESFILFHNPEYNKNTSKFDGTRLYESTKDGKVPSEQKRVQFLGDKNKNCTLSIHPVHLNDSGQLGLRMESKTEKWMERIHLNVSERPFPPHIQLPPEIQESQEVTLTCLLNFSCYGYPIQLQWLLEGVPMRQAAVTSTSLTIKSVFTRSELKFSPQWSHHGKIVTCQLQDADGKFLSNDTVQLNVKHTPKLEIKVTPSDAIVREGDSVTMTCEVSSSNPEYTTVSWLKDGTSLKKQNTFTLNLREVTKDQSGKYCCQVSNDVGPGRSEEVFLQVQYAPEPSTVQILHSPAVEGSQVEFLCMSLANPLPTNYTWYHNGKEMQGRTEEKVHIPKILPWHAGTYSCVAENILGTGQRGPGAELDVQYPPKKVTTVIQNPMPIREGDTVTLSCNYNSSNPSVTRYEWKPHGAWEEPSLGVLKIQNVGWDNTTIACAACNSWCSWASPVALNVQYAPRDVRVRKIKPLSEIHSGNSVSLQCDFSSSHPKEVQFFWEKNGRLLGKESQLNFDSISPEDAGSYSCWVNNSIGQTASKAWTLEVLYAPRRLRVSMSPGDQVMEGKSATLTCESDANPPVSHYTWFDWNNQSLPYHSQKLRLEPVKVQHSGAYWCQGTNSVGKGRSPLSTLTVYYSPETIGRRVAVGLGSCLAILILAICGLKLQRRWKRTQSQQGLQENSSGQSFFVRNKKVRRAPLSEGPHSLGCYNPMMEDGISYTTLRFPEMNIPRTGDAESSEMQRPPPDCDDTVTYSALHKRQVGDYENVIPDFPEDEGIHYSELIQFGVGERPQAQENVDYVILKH
The assay is described as follows: Antagonist activity at human CD22 after 1 hr by competitive ELISA. In kind it is functional. Put shortly: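 Neutravidin-precoated plates (1 μg/well, overnight, 4°C) were blocked with 0.5% BSA in HBSS for 30 min at 37°C. Biotinylated Siaα2-6LacNAc-PAA (0.625 μg/mL) was bound 1 h at RT. Inhibitor and precomplexed hCD22-Fc/goat anti-human IgG F(ab')2 were added and bound 30 min at 37°C. After HBSS washes: TMB, H2SO4 stop, OD450. Triplicates, mean ± SD.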

Assay [3] deals with T3, B-cell receptor CD22 (Mus musculus) (UniProt P35329).
T3 sequence (whole entry): T1 sequence (P35329 whole entry)
The assay is described as follows: Ratio of IC50 for 9-(4'-hydroxy-4-biphenyl)acetamido-9-deoxy-Neu5Gca2-6GalOMP to IC50 for compound at mouse CD22. In short, it runs like this: (§1)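 Relative inhibitory potency (rIP) = IC50 of the 9-biphenylacetamido Neu5Gcα2-6GalOMP reference divided by IC50 of the test sialoside, each IC50 taken from the competition ELISA for the respective CD22 species. Values above 1.0 mean tighter binding than the reference.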

Assay [4] addresses B-cell receptor CD22 (Homo sapiens) (UniProt P20273). The assay is described as follows: Ratio of IC50 for 9-(4'-hydroxy-4-biphenyl)acetamido-9-deoxy-Neu5Gca2-6GalOMP to IC50 for compound at human CD22. Put shortly:
as §1

Assay [5] is filed under the species Homo sapiens. The assay is described as follows: Selectivity ratio of IC50 for human MAG to IC50 for human CD22.
Assay [6] addresses T4, Myelin-associated glycoprotein (Homo sapiens, UniProt P20916).
T4 sequence (P20916 whole entry): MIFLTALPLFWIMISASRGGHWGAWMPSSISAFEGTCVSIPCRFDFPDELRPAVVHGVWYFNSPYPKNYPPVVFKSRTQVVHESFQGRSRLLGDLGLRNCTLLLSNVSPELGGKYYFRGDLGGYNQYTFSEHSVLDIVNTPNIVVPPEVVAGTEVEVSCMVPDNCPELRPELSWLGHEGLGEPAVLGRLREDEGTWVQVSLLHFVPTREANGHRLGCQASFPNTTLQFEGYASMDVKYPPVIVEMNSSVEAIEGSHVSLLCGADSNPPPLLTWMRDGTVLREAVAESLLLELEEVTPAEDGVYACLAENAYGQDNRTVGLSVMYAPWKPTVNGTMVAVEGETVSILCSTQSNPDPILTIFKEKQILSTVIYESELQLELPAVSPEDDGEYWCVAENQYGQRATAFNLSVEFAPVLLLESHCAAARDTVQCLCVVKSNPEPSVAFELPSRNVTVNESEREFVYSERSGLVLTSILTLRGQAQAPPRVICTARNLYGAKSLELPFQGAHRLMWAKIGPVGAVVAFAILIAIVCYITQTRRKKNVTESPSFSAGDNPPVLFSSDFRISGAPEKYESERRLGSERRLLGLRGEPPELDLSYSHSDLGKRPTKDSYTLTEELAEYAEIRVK
Put plainly: Inhibition of human MAG after 30 min by competitive ELISA.

The target in assay [7] is T4, Myelin-associated glycoprotein. Put plainly: Inhibition of human MAG after 1 hr by competitive ELISA. Particulars: in the assay text read “after 30 min” for “after 1 hr”. In short, it runs like this:
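Neutravidin plates as for hCD22, with biotinylated Siaα2-3LacNAc-PAA (0.33 μM) bound 1 h at RT. MAG-Fc (~0.12 μg/ml) was pretreated with V. cholerae sialidase (0.4 mU/ml) 45 min, stopped with 1 mM EDTA, then complexed 45 min with goat anti-human IgG F(ab')2 (0.05 μg/mL) and HRP anti-goat F(ab')2 (0.0167 μg/mL). Complex was diluted 3:2, bound with inhibitor 30 min at 37°C, and read by TMB at OD450.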

SMILES strings stand for the structures.

Consider `O=C(Cc1ccc(-c2ccc(O)cc2)cc1)NC[C@@H](O)[C@@H](O)[C@@H]1O[C@@](OCc2ccccc2)(C(=O)O)C[C@H](O)[C@H]1NC(=O)CO`, for which the IC50 in assay [1] was 0.1 µM; in assay [2] it was 0.13 µM; in assay [6] it was 171 µM. The figures for the Ratio IC50 in assay [3], in assay [4] and in assay [5] were 38.4, 7 and 712, respectively.

As for `O=C(Cc1ccc(-c2ccc(F)cc2)cc1)NC[C@@H](O)[C@@H](O)[C@@H]1O[C@@](OCc2ccccc2)(C(=O)O)C[C@H](O)[C@H]1NC(=O)CO`, the IC50 in assay [1] stood at 5 µM. In addition, the Ratio IC50 in assay [3] amounted to 0.77.

Turning to `COc1ccc(O[C@@H]2O[C@H](CO[C@]3(C(=O)O)C[C@H](O)[C@@H](NC(=O)CO)[C@H]([C@H](O)[C@H](O)CNC(=O)Cc4ccc(-c5ccc(O)cc5)cc4)O3)[C@H](O)[C@H](O)[C@H]2O)cc1`, the IC50 in assay [1] came to 3.84 µM; in assay [6], 136 µM. Besides, the Ratio IC50 in assay [5] was 41.5.

As for `O=C(CO)N[C@H]1[C@H]([C@H](O)[C@H](O)CNCc2ccc(-c3ccc(O)cc3)cc2)O[C@@](OCc2ccc(-c3ccccc3)cc2)(C(=O)O)C[C@@H]1O`, the IC50 in assay [1] was 23.3 µM; in assay [2], 1.12 µM; in assay [6], 16.6 µM. Besides, the Ratio IC50 in assay [3] was found to be 0.3; in assay [4] it was 0.5; in assay [5], 7.4.

For `COc1ccc(O[C@@H]2O[C@H](CO[C@]3(C(=O)O)C[C@H](O)[C@@H](NC(=O)CO)[C@H]([C@H](O)[C@H](O)CNCc4ccc(-c5ccc(O)cc5)cc4)O3)[C@H](O)[C@H](O)[C@H]2O)cc1`, the results for the IC50 in assay [1], in assay [2] and in assay [7] were 6.43 µM, 0.53 µM and 37.4 µM, respectively. Further, the figures for the Ratio IC50 in assay [3], in assay [4] and in assay [5] were 1, 1 and 11.4, respectively.

For the compound `O=C(CO)N[C@H]1[C@H]([C@H](O)[C@H](O)CNCc2ccc(-c3ccc(O)cc3)cc2)O[C@@](OCc2ccccc2)(C(=O)O)C[C@@H]1O`, the IC50 came out at 5.03 µM in assay [1], 0.82 µM in assay [2] and 9.27 µM in assay [7]. In addition, the values for the Ratio IC50 in assay [3], in assay [4] and in assay [5] were 1.2, 0.6 and 3.4, respectively.

With `O=C(Cc1ccc(-c2ccc(O)cc2)cc1)NC[C@@H](O)[C@@H](O)[C@@H]1O[C@@](OCc2ccc(-c3ccccc3)cc2)(C(=O)O)C[C@H](O)[C@H]1NC(=O)CO`, the IC50 in assay [1] is 0.19 µM; in assay [2], 0.07 µM; in assay [6], 164 µM. Besides, the Ratio IC50 in assay [3] came out at 20.2; in assay [4], 12; in assay [5] it was 432.
